From PubChem BioAssay AID465 (The Scripps Research Institute Molecular Screening Center, 2006)
Hit rate of the full screen: of about 62,000 compounds, about 130 (0.21%) were called active. This is one part of a sample in which actives are shown more often than they occur.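 Rule for the calls: active = inhibition above the mean of all tested compounds plus 3 SD (cut at about 40% in these data); inactive = the rest.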

Assay: lowered NF-kB luciferase signal in HEK293 cells – cell-based, HEK-293 luciferase reporter, PMA/ionomycin, luminescence, antigen receptor NF-kB inhibitor project, primary screen (AID 465);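 note: 0% = stimulated DMSO wells and 100% = 10 µM reference inhibitor 5653914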
Details: HEK-293 NF-kB luciferase reporter, at 3 µM, stronger effect = higher value
Summary of the method: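 Reagent: PMA plus ionomycin mix as NF-kB-activating stimulus. Assay system: NF-kB luciferase reporter HEK-293 cells. Technique: luminescence from luciferase substrate reagent. Incubation: 1 h compound pre-incubation, 16 h PMA/ionomycin at 37 °C. Benchmarks: DMSO only as uninhibited control, 10 µM reference inhibitor as full inhibition. Repeats: tested once.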

Structure (SMILES) | inhibition
Cc1noc(/C=C/N(C)C)c1S(=O)(=O)N1CCCC(C(=O)NCc2ccco2)C1 (stereo not given) | 5% (inactive)
O=P(c1cccs1)(c1cccs1)c1cccs1 | 22.9% (inactive)
O=P(O)(CN1CCCCC1)CN1CCCCC1 | 4.4% (inactive)
COC(=O)c1ccc(NC(=O)CN(c2ccc(C)cc2)S(=O)(=O)c2c(C)n[nH]c2C)cc1 | 21.2% (inactive)
CCCCOc1ccc(-c2nnc(-c3ccco3)o2)cc1 | -34% (inactive)
COc1cccc2c(C)c(C(=O)O)[nH]c12 | 48.7% (active)
CCCCC(CC)C(=O)Nc1ccc(Cl)cn1 (stereo not given) | -0.6% (inactive)
Cc1ccc(NC(=O)CCNS(=O)(=O)c2ccc3c(c2)oc(=O)n3C)cc1C | 13.6% (inactive)
COc1cccc(NS(=O)(=O)c2ccc3[nH]cc(C(=O)NCCCOC(C)C)c(=O)c3c2)c1 | 9% (inactive)
Cc1cc(=O)n2c3c(cccc13)CCC2 | 7.5% (inactive)
O=C(Cc1nn[nH]n1)NCCC1=CCCCC1 | 4.2% (inactive)
CC(=O)Nc1ccc(S(=O)(=O)N2CCCC2C(=O)O)cc1 (stereo not given) | 6.9% (inactive)
CC(=O)N1CCN(c2ccc(NCc3ccc(C(C)C)cc3)cc2)CC1 | -0.9% (inactive)
Cc1ccc(-c2noc(CCC(N)=O)n2)cc1 | 19.8% (inactive)
O=C(NCCCN1CCN(C2CCCCC2)CC1)Nc1ccccc1C(F)(F)F | 7.8% (inactive)
CC1C(c2ccccc2)=[N+]([O-])C2(CCCC2)N1O (stereo not given) | 5.7% (inactive)
COc1cccc(N(CC(=O)Nc2cccc(F)c2)S(C)(=O)=O)c1 | 22.4% (inactive)
CNC(=O)CN1C(=O)c2ccccc2S1(=O)=O | 16.9% (inactive)
O=S(=O)(/C=C/c1ccccc1)NCCc1ccccn1 | 3.3% (inactive)
O=C(CCC(=O)N1CCN(S(=O)(=O)c2ccccc2)CC1)NC1CCCc2ccccc21 (stereo not given) | 15.4% (inactive)
Cc1cc(C)c(S(=O)(=O)NCCCN2CCOCC2)cc1Br | 11.3% (inactive)
CC(Sc1nncs1)C(=O)NCc1ccc2c(c1)OCO2 (stereo not given) | -5.2% (inactive)

Structure (SMILES) | inhibition
CCCOC(=O)Cc1c(O)c2ccccc2[nH]c1=O | 6.5% (inactive)
CC1CCCCC1NC(=O)CCS(=O)(=O)c1cccc2nonc12 (stereo not given) | 10.9% (inactive)
CCCCN(C)Cc1c(C)[nH]c2ccc(Cl)cc2c1=O | 9.1% (inactive)
O=C(Nc1cccc2c1CCCC2)C1CCN(C(=O)NC2CCCCC2)CC1 | 16.4% (inactive)
CC(=O)Nc1cc(C(=O)O)ccc1S(=O)(=O)c1ccc(Cl)cc1 | 15% (inactive)
CCCCC(=O)Nc1cc(C)c2c(=O)oc3ccccc3c2n1 | 2.7% (inactive)
O=C(NCCN=C1NS(=O)(=O)c2ccccc21)c1ccc(S(=O)(=O)N2CCOCC2)cc1 | 11.1% (inactive)
O=C(O)CCCC(=O)Nc1ccccc1-n1ccnc1 | -1.2% (inactive)
O=c1ccc2cc(S(=O)(=O)N3CCN(c4ccccc4)CC3)ccc2o1 | 10.7% (inactive)
Cc1nc(C)c(C(=O)Nc2ccc(C)c(F)c2)o1 | 19.9% (inactive)
O=C(CN1C2CCC1CC(NC(=O)C1CC1)C2)NCc1ccccc1 (stereo not given) | 7.7% (inactive)
CCc1cc(=O)oc2cc(OCC(=O)N3CCCc4ccccc43)ccc12 | 12.9% (inactive)
CCOC(=O)N1CCN(C(=O)c2nn(-c3ccc(C)cc3)c(=O)c3c2c2ccccc2n3C)CC1 | 20.4% (inactive)
CCOC(=O)CSc1nnc(CNC(=O)c2cccs2)n1-c1cc(OC)ccc1OC | 9.1% (inactive)
Cc1[nH]c2ccccc2c1C(=O)CSCC(=O)O | 16% (inactive)
CCN(CC)CCNC(=O)Cn1cnc2sc(C)c(S(=O)(=O)N3CCOCC3)c2c1=O | 4.3% (inactive)
COc1ccc(CCn2c(=N)c(C(=O)NCc3ccco3)cc3c(=O)n4cccc(C)c4nc32)cc1 | 7.9% (inactive)
CCOC(=O)c1c(C)[nH]c(C(=O)NCc2ccccc2OC)c1C | -10.8% (inactive)
O=C(NC(=O)c1ccc(Cl)c(Cl)c1)OC1CCS(=O)(=O)C1 (stereo not given) | 21.6% (inactive)
COc1ccc(C(=O)Nc2ccc3c(c2)OCO3)cc1OC | -6.2% (inactive)
O=C(COC(=O)C12CC3CC(CC(C3)C1)C2)NCc1ccco1 | 3.7% (inactive)
COC(=O)c1ccc2c(=O)n(CC3CCCO3)c(=S)[nH]c2c1 (stereo not given) | 12.2% (inactive)

Structure (SMILES) | inhibition
O=C(CSC1=NCCS1)Nc1nc(-c2ccccc2)cs1 | -2.2% (inactive)
Cc1cccc(NC(=O)C2CCCN2S(=O)(=O)c2ccc(F)cc2)c1C (stereo not given) | 19.8% (inactive)
C/C(=C\C(=O)c1cccnc1)Nc1ccc(C)c(C)c1 | -5% (inactive)
Cc1nnc(SCC(=O)N(C(C)C)C(C)C)nc1C | 6.1% (inactive)
Cc1cccc(-n2c(N)c(C(=O)N3CCN(C)CC3)sc2=S)c1 | 8.2% (inactive)
C=CCc1cccc2cc(C(=O)N3CCN(C(=O)OCC)CC3)c(=O)oc12 | -6.7% (inactive)
CCOC(=O)c1cnc(SCC(=O)NCc2ccco2)nc1N | -2% (inactive)
COC(=O)c1ccccc1NC(=O)c1ccccc1NS(C)(=O)=O | 14.9% (inactive)
Cc1ccc(C)n1-c1ccncc1 | 4.5% (inactive)
Cc1ccc(NC(=O)CN2CCC3(O)CCCCC3C2c2ccc3c(c2)OCO3)c(C)c1 (stereo not given) | 0.9% (inactive)
CCN(CC)S(=O)(=O)c1cc(C(=O)Nc2ccccn2)ccc1C | -11.3% (inactive)
CCC(c1nnnn1C1CCCC1)N(Cc1cccs1)Cc1cc2cccc(C)c2[nH]c1=O (stereo not given) | 1.1% (inactive)
O=C(O)C1CCCN1S(=O)(=O)c1ccc2c(c1)CCC2 (stereo not given) | 15.4% (inactive)
Cc1ccn2cc(C(=O)NC3CCN(Cc4ccccc4)CC3)nc2c1 | 6.4% (inactive)
CCOC(=O)c1cc(C)sc1NC(=O)C1CCC1 | 0.1% (inactive)
N#CCCn1cnc2ccccc21 | 13.5% (inactive)
COc1ccccc1NC(=O)CN1CCN(S(=O)(=O)c2ccc(Br)cc2)CC1 | 4.2% (inactive)
O=C(NCc1ccco1)c1cc2sccc2n1Cc1ccc(F)cc1 | 19.8% (inactive)
CCCC(=O)Nc1nnc(CC(=O)OCC)s1 | 9.9% (inactive)
CCCCCN(C(=O)NC(=O)Nc1ccccc1OC)S(C)(=O)=O | 7.9% (inactive)
CC(C)(C)OC(=O)c1c(N)n(CCCN2CCCC2=O)c2nc3ccccc3nc12 | 11.9% (inactive)
O=C(CN1C(=O)c2ccccc2S1(=O)=O)N1CCc2ccccc21 | 59% (active)

Structure (SMILES) | inhibition
O=C(Nn1cnc2ccccc2c1=O)c1ccc(F)cc1Cl | -16.4% (inactive)
Cc1cccc(NC(=O)c2ccc3ccccc3n2)n1 | -33.4% (inactive)
CCCCOc1ccc(-c2ncc(C(=O)OCC)c(N)n2)cc1 | 5.2% (inactive)
CCCC(NC(=O)c1ccccc1)c1nc2ccccc2n1Cc1ccc(C(=O)OC)o1 (stereo not given) | 17.4% (inactive)
O=C1NC(Nc2nc3ccccc3s2)(C(F)(F)F)C(=O)N1C1CCCCC1 (stereo not given) | 50.1% (active)
Nc1ccc(SCCN2C(=O)c3ccccc3C2=O)cc1 | 6.7% (inactive)
O=C(CN1C(=O)NC2(CCCCC2)C1=O)NCCC1=CCCCC1 | 17.4% (inactive)
O=C(Cc1cccs1)N1CCCC(c2nc(-c3ccc(S(=O)(=O)N4CCCC4)cc3)no2)C1 (stereo not given) | 6.1% (inactive)
Fc1ccc(Cn2nnnc2C(c2cccs2)N2CCCCCC2)cc1 (stereo not given) | 9.2% (inactive)
Cc1ccnc(N2CCN(C(=O)CSc3nc4ccccc4nc3N3CCCCC3)CC2)c1 | 5.5% (inactive)
Cc1cccc2cc(CN(Cc3ccc4c(c3)OCO4)Cc3nnnn3C3CCCC3)c(=O)[nH]c12 | 26.6% (inactive)
CCOC(=O)N1CCN(C(=O)CN(c2ccc(C)c(C)c2)S(=O)(=O)c2ccccc2)CC1 | 10.2% (inactive)
O=C(OCC(=O)N1CCCC1)c1ccco1 | 9.6% (inactive)
Oc1c(C(c2cccs2)N2CCN(c3ccc(F)cc3)CC2)sc2ncnn12 (stereo not given) | -1% (inactive)
NC(=O)C1CC=CCC1C(=O)OCC(Cl)=C(Cl)Cl (stereo not given) | 0.1% (inactive)
COc1ccc2c(c1)CCc1c(C(=O)Nc3c(C)n(C)n(-c4ccccc4)c3=O)noc1-2 | 23.3% (inactive)
CC1=CC(C)(C)N(C(=O)CSc2nccn2C)c2cc(C)ccc21 | 0% (inactive)
COC(=O)[C@H](C(C)C)n1c(C)c(C(C)=O)c(C(C)=O)c1C | -9.6% (inactive)
COc1cccc(NC(=O)Cn2cnc3sc(C)c(S(=O)(=O)N4CCN(C)CC4)c3c2=O)c1 | 11.9% (inactive)
CCN(CC)S(=O)(=O)c1ccc2nc(COC(=O)c3n[nH]c4ccccc34)[nH]c2c1 | 12.4% (inactive)
CCOC(=O)Cc1csc(NC(=O)CN(C)S(=O)(=O)c2ccc3c(c2)CCC(=O)N3)n1 | 0.2% (inactive)
O=C(CCn1c(=O)oc2ccccc21)Nc1ccon1 | 6.5% (inactive)

Structure (SMILES) | inhibition
C(=C\c1ccccc1)/CSc1nnc(-c2cccnc2)n1Cc1ccco1 | 11.5% (inactive)
CCOc1ncccc1C(=O)OCc1cn2cc(Cl)ccc2n1 | 7.4% (inactive)
O=C1NC(c2cc3c(cc2Cl)OCO3)Oc2ccccc21 (stereo not given) | 6.8% (inactive)
CCC(=O)Nc1cccc(NC(=O)CSc2nnc(-c3ccc(NS(C)(=O)=O)cc3)n2C)c1 | 1.5% (inactive)
O=C(NCCCCO)C(F)(F)C(F)(F)C(F)(F)C(=O)NCCCCO | 13.3% (inactive)
Cc1ccsc1C(=O)OCC(=O)c1cc(C)n(CC2CCCO2)c1C (stereo not given) | 55.2% (active)
CCN1C(=O)C(C(=O)NC(C)c2ccccc2)C2CC1(C)Oc1ccccc12 (stereo not given) | 14.7% (inactive)
CCCS(=O)(=O)C(=C1Nc2ccccc2N1)S(=O)(=O)CCC | 3.3% (inactive)
CCCC(CCC(=O)OC)(C(=O)OCC)c1csc(N)n1 (stereo not given) | 2.1% (inactive)
CCC(=O)Nc1ccccc1C(=O)N1CCN(Cc2ccccc2)CC1 | 9.5% (inactive)
O=C(c1cccc(C(=O)N2CCc3ccccc32)n1)N1CCc2ccccc21 | 1.5% (inactive)
CNC(=O)c1nnn(-c2ccccc2)c1C(=O)NC | 14% (inactive)
CS(=O)(=O)N1CCN(C(=O)Cc2ccccc2)CC1 | 5.7% (inactive)
COc1ccc(N=Cc2c(O)[nH]c3ccccc23)cc1OC | -16.7% (inactive)
COc1ccc(-c2nnc(SC(=O)N3c4ccccc4Sc4ccccc43)o2)cc1 | 9.5% (inactive)
O=C(NCCN1CCOCC1)[C@H](Cc1ccccc1)N1C(=O)c2ccccc2C1=O | 3.6% (inactive)
Cn1c(NC(=O)c2ccc3c(c2)OCO3)cc(=O)n(C)c1=O | -1.2% (inactive)
Cc1cc(=O)oc(C)c1C(=O)NCc1ccc(F)cc1 | 4.5% (inactive)
Cc1csc(NC(=O)C2CCCN2C(=O)OCC(C)C)n1 (stereo not given) | 3.7% (inactive)
c1n[nH]c(NCc2ccc3c(c2)OCO3)n1 | 0.1% (inactive)
CCC1Oc2ccc(Cl)cc2N(CC(=O)O)C1=O (stereo not given) | 10.2% (inactive)
CCc1c(C)nc2cc(-c3cccs3)[nH]n2c1=O | 0.4% (inactive)
